Test results taken from ChEMBL document CHEMBL3817772, “Design, Synthesis, and Biological Evaluations of Hydroxypyridonecarboxylic Acids as Inhibitors of HIV Reverse Transcriptase Associated RNase H” (J Med Chem, 2016).
pEC50, pIC50: −log10 of the molar value.

Columns and labels:
[1] = Inhibition of HIV-1 RT-RNase H activity expressed in Escherichia coli JM109 using internal cleavage measuring HTS-1 as substrate by fluorescence-based assay; design: species or system Human immunodeficiency virus 1
Method in brief: (§1)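 RT RNase H cleavage of fluorescein/Dabcyl-labelled RNA/DNA duplexes, with substrate in excess over RT. HTS-1 probes internal cleavage, HTS-2 DNA 3'-end-directed cleavage, and HTS-3 (fluorescein RNA annealed to Dabcyl DNA) RNA 5'-end-directed cleavage.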

[2] = Inhibition of HIV-1 RT-RNase H activity expressed in Escherichia coli JM109 using DNA 3'-end directed cleavage measuring HTS-2 as substrate by fluorescence-based assay; design: species or system Human immunodeficiency virus 1; method in brief: as §1
[3] = Inhibition of HIV-1 RT-RNase H activity expressed in Escherichia coli JM109 using RNA 5'-end directed cleavage measuring HTS-3 as substrate by fluorescence-based assay; design: species or system Human immunodeficiency virus 1; method in brief: as §1
[4] = Inhibition of HIV-1 RT-RNase H domain fragment expressed in Escherichia coli by fluorescence-based assay; design: species or system Human immunodeficiency virus 1
[5] = target: Human immunodeficiency virus type 1 reverse transcriptase (Human immunodeficiency virus 1, UniProt Q72547); assay: Inhibition of HIV-1 RT RNA-dependent DNA polymerase activity expressed in Escherichia coli JM109 using [3H]TTP/ poly(rA)-oligo(dT)16 as substrate incubated for 20 mins by liquid scintillation spectrometric analysis
Method in brief: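 RNA-dependent DNA polymerase reaction in 50 mM Tris-HCl pH 7.4 (37°C), 60 mM KCl, 5 mM MgCl2, with 10 µM [3H]-TTP and 40 nM poly(rA)-oligo(dT)16. Started with 10 nM RT, 20 min at 37°C. Quenched in ice-cold 10% TCA plus 20 mM sodium pyrophosphate, glass-fiber filtered, washed with TCA and ethanol. Incorporation counted by liquid scintillation.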

[6] = target: Human immunodeficiency virus type 1 integrase (Human immunodeficiency virus 1, UniProt Q7ZJM1, C280S/F185K); assay: Inhibition of full-length HIV-1 integrase F185K/C280S double mutant strand transfer activity expressed in Escherichia coli BL21(DE3) using oligo DNA as substrate preincubated for 10 mins followed by substrate addition incubated for 30 mins by plate reader analysis
Human immunodeficiency virus type 1 integrase, sequence (Q7ZJM1 entry or part of it C280S/F185K): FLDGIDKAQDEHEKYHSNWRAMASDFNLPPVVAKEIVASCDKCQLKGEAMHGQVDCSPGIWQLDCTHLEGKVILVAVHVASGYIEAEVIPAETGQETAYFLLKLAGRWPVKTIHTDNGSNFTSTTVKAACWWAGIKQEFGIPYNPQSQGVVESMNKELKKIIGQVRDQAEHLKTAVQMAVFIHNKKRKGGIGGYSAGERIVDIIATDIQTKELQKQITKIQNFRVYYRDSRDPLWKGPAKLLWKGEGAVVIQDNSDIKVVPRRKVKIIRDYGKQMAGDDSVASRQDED

[7] = system: Human immunodeficiency virus 1; assay: Inhibition of HIV-1 RT-RNase H domain expressed in Escherichia coli JM109 at 30 uM using HTS-1 as substrate preincubated for 10 mins followed by substrate/MgCl2 addition incubated for 10 mins by fluorescence-based assay
Method in brief: (§2)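 Order-of-addition RNase H assay, HIV-1 RT in this format. Final conditions: 100 nM RT, 250 nM HTS-1 RNA/DNA duplex, 6 mM MgCl2, 30 µM inhibitor, 1% DMSO. RT is pre-incubated 10 min at 37 °C with the specified components. Missing components are then added and the reaction runs 10 min at 37 °C. Fluorescence signal is corrected against a DMSO-only control. Mean ± SD of two independent experiments.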

[8] = system: Human immunodeficiency virus 1; assay: Inhibition of HIV-1 RT-RNase H domain expressed in Escherichia coli JM109 at 30 uM using HTS-1 as substrate preincubated with compound and MgCl2 for 10 mins followed by substrate addition incubated for 10 mins by fluorescence-based assay; method in brief: as §2
[9] = system: Human immunodeficiency virus 1; assay: Inhibition of HIV-1 RT-RNase H domain expressed in Escherichia coli JM109 at 30 uM using HTS-1 as substrate preincubated with compound/substrate for 10 mins followed by MgCl2 addition incubated for 10 mins by fluorescence-based assay; method in brief: as §2
[10] = system: Human immunodeficiency virus 1; assay: Inhibition of HIV-1 RT-RNase H domain expressed in Escherichia coli JM109 at 30 uM using HTS-1 as substrate preincubated with substrate for 10 mins followed by compound/MgCl2 addition incubated for 10 mins by fluorescence-based assay; method in brief: as §2
[11] = system: Human immunodeficiency virus 1; assay: Inhibition of HIV-1 RT-RNase H domain expressed in Escherichia coli JM109 at 30 uM using HTS-1 as substrate preincubated for 10 mins followed by substrate/MgCl2 addition incubated for 2 mins by fluorescence-based assay
Method in brief: (§3)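 Excess-RT order-of-addition RNase H assay. RT is pre-incubated 10 min at 37 °C with inhibitor or with substrate. Remaining components are added and the reaction runs 2 min at 37 °C. Fluorescence is DMSO-control corrected. Mean ± SD of two independent experiments.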

[12] = system: Human immunodeficiency virus 1; assay: Inhibition of HIV-1 RT-RNase H domain expressed in Escherichia coli JM109 at 30 uM using HTS-1 as substrate preincubated with substrate for 10 mins followed by compound/MgCl2 addition incubated for 2 mins by fluorescence-based assay; method in brief: as §3
[13] = system: Human immunodeficiency virus 1; assay: Antiviral activity against HIV-1 infected in human HeLa P4/R5 cells assessed as inhibition of virus replication pretreated for 16 hrs followed by infection measured after 48 hrs by fluorescence-based beta-galactosidase detection assay; format: functional, organism-based
Method in brief: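 P4R5 indicator cells (CD4, CXCR4, CCR5; HIV LTR-driven β-galactosidase reporter) seeded at 5×10^3 per well in DMEM/10% FBS with puromycin 0.5 µg/ml. Drug exposure 16 h, then HIV infection and a further 48 h. Infection read by fluorescence-based β-galactosidase detection. Triplicate data points; EC50 taken from dose-response.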

[14] = Cytotoxicity against human HeLa P4/R5 cells up to 25 uM; format: cell-based

SMILES	pIC50 [1]	pIC50 [2]	pIC50 [3]	pIC50 [4]	pIC50 [5]	pIC50 [6]	inhibition [7] [%]	inhibition [8] [%]	inhibition [9] [%]	inhibition [10] [%]	inhibition [11] [%]	inhibition [12] [%]	inhibition [13]	pEC50 ([13]; Human immunodeficiency virus 1, P4/R5)	CC50 [14] [µM]
O=C(O)c1cn(Cc2ccc(Cl)c(Cl)c2)cc(O)c1=O	4.85	< 4.60	< 4.60	5.33	< 4.60	4.44									
Cc1cc(Cn2cc(O)c(=O)c(C(=O)O)c2)ccc1F	4.77	< 4.60	< 4.60	5.01	< 4.60	< 4.00									
O=C(O)c1cn(CC2(c3ccccc3)CCCC2)cc(O)c1=O	5.82	5.29	5.31	5.09	5.74	4.85	75	84	38	18	42	15			
O=C(O)c1cn(Cc2ccc(-c3cccnc3)cc2)cc(O)c1=O					< 4.60										
CC(c1ccc(F)cc1)n1cc(O)c(=O)c(C(=O)O)c1 (centres undefined)	4.80	< 4.60	< 4.60	5.28	< 4.60	4.47									
O=C(O)c1cn(Cc2ccc(-c3ccccc3)cc2)cc(O)c1=O	5.60	5.55	5.54	5.74	5.66	4.66	68	36	37	21	78	59			
O=C(O)c1cn(Cc2ccc(-c3cnc4ccccc4c3)cc2)cc(O)c1=O	6.05						95	68	66	50	91	74			
O=C(O)c1c[nH]cc(O)c1=O	< 4.60	< 4.60	< 4.60	4.66	< 4.60	< 4.00									
NC(=O)c1cn(Cc2ccc(F)cc2)cc(O)c1=O	4.92	< 4.60	< 4.60	5.17	< 4.60	4.49									
O=C(O)c1cn(Cc2ccccc2)cc(O)c1=O	< 4.60	< 4.60	< 4.60	4.96	< 4.60	4.46									
O=C(O)c1cn(-c2ccccc2)cc(O)c1=O	< 4.60	< 4.60	< 4.60	< 4.60	< 4.60	4.43									
CS(=O)(=O)c1ccc(Cn2cc(O)c(=O)c(C(=O)O)c2)cc1	< 4.60	< 4.60	< 4.60	4.60	< 4.60	< 4.00									
O=C(O)c1cn(Cc2ccccc2-c2ccccc2)cc(O)c1=O	5.11	4.60	< 4.60	5.29	< 4.60	4.77									
O=C(O)c1cn(Cc2ccncc2)cc(O)c1=O	< 4.60	< 4.60	< 4.60	< 4.60	< 4.60	< 4.00									
COc1ccc(Cn2cc(O)c(=O)c(C(=O)O)c2)cc1					< 4.60		69	52	27	21	70	58			
O=C(O)c1cn(Cc2ccc(Cl)cc2)cc(O)c1=O		< 4.60	< 4.60		< 4.60										
NS(=O)(=O)c1ccc(-c2ccc(Cn3cc(O)c(=O)c(C(=O)O)c3)cc2)cc1	6.19	5.82	6.00	5.89	5.92	< 4.00	97	79	68	14	92	80			
O=C(O)c1cn(Cc2ccc(F)cc2F)cc(O)c1=O	4.89	< 4.60	< 4.60	5.17	< 4.60	< 4.00									
O=C(O)c1cn(Cc2ccc(Cl)cc2Cl)cc(O)c1=O	4.92	< 4.60	< 4.60	5.38	< 4.60	4.60									
O=C(O)c1cn(Cc2ccc(Br)cc2)cc(O)c1=O	< 4.60	< 4.60	< 4.60	< 4.60	< 4.60	< 4.00									
O=C(O)c1cn(Cc2ccc(F)c(Cl)c2)cc(O)c1=O	4.74	< 4.60	< 4.60	5.01	< 4.60	4.35									
CC(c1cccc2ccccc12)n1cc(O)c(=O)c(C(=O)O)c1 (centres undefined)	5.15	< 4.60	4.89	5.43	4.72	5.65									
O=C(O)c1ccc(Cn2cc(O)c(=O)c(C(=O)O)c2)cc1	< 4.60	< 4.60	< 4.60	4.85	< 4.60	< 4.00									
NCc1ccc(-c2ccc(Cn3cc(O)c(=O)c(C(=O)O)c3)cc2)cc1		5.36	5.41	5.36	5.49	5.11									
O=C(O)c1cn(Cc2ccc(F)cc2)cc(O)c1=O	4.77	< 4.60	< 4.60	5.11	< 4.60	4.46									
O=C(O)c1cn(Cc2cccc(C(F)(F)F)c2)cc(O)c1=O		< 4.60	< 4.60		< 4.60										
CCOC(=O)c1cn(Cc2ccc(F)cc2)cc(O)c1=O	< 4.60	< 4.60	< 4.60	< 4.60	< 4.60	< 4.00									
O=C(O)c1cn(Cc2cccc3ccccc23)cc(O)c1=O							58	51	35	28	82	61	Dose-dependent effect	5.00	> 25
